Reference: paper PMC10606955 (Chemico-biological interactions, 2023)
Several values for one entry are separate records, joined by “and”; a condition that tells them apart may be missing. Identical values can stand only once. Entries after “also recorded” stand apart in the source; their conditions may differ.

Legend:
[1] = molecular target: T1, carboxylesterase 1 (CES1) (Homo sapiens, UniProt P23141); assay: Reversible inhibition kinetics of CES1; assay type: biochemical; conditions: for α (reversible inhibition type): 1 = noncompetitive, infinity = competitive, between = mixed-type; for α (reversible inhibition type) / Vmax: mean ± S.D.; for Vmax: OC formation, fit parameter, triplicate experiments; for type of reversible inhibition of CES1: from modified Michaelis-Menten model
T1 sequence (P23141 18-567): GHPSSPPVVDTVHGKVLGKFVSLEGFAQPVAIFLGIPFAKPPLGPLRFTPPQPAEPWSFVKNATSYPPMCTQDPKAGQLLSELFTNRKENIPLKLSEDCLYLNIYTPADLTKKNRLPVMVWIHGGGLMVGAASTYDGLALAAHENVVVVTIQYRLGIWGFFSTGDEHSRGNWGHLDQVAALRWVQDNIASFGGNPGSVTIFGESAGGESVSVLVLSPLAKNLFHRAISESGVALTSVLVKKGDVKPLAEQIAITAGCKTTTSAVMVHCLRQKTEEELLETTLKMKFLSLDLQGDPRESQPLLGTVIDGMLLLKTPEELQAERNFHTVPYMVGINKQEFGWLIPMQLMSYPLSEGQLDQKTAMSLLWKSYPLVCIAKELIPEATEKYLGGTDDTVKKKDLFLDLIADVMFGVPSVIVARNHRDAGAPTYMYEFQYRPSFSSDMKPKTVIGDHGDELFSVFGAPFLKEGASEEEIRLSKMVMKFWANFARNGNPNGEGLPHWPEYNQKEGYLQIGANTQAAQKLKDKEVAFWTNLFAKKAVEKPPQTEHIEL

[2] = molecular target: T1, carboxylesterase 1 (CES1); assay: Time-dependent inhibition of CES1; assay type: biochemical; conditions: for Ratio of Preincubation to No Preincubation (IC50, alkaloids): 30 min preincubation; for IC50: mean ± S.E., 200 μM OST
[3] = molecular target: T1, carboxylesterase 1 (CES1); assay: Concentration response curves for inhibition of CES1; assay type: biochemical; conditions: 200 μM OST, CES1 S9; for IC50: read-out: IC50 (kratom alkaloids), alkaloid 0–128 μM, 1% DMSO
Procedure, shortened: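 CES1 S9 (supernatant, 9000g, from sonicated Flp-In-293 cells expressing wild-type CES1) at 20 μg/mL in 50 mM phosphate buffer. Test compound at 0–128 μM, or extracts at 0–128 μg/mL, in 1% DMSO with 200 μM oseltamivir, 15 min at 37°C. Stopped with 4 volumes acetonitrile containing ritalinic acid internal standard. Oseltamivir carboxylate measured by LC-MS/MS and expressed relative to DMSO control; IC50 fitted by modified Hill equation.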

[4] = human, 2g dose of kratom; cited from earlier work
[5] = Preincubation 30 min with CES1 S9

Q: For `C=C[C@H]1CN2CCc3c([nH]c4cccc(OC)c34)[C@@H]2C[C@@H]1/C(=C\OC)C(=O)OC` [paynantheine], which “α (reversible inhibition type)” value [1] is on record?
A: The value was 8.439 ± 6.336.

Q: What about the Vmax [1] of the same molecule?
A: The Vmax was 232.2 ± 18.38 nmol/min/mg protein.

Q: And the “type of reversible inhibition of CES1” value [1]?
A: The value was “mixed-type reversible inhibitors; also recorded: mixed competitive-noncompetitive inhibition; also recorded: mixed competitive-noncompetitive inhibitors”.

Q: And the “Ratio of Preincubation to No Preincubation (IC50, alkaloids)” value [2]?
A: Its value is 1.38.

Q: And the IC50 ([2]; No preincubation)?
A: Its IC50 is 32.9 ± 7.2 µM.

Q: And the IC50 [2, 5]?
A: Its IC50 is 45.6 ± 14.1 µM.

Q: And the “concentration dependence of CES1 inhibition” value [3]?
A: Its value is “concentration-dependent reversible inhibition”.

Q: And the IC50 [3]?
A: The IC50 was 32.9 µM and < 50 µM.

Q: With `CC[C@@H]1CN2CCc3c([nH]c4cccc(OC)c34)[C@H]2C[C@@H]1/C(=C\OC)C(=O)OC` [speciociliatine] as the molecule, how does the “α (reversible inhibition type)” value [1] read?
A: The value was 2.817 ± 1.666.

Q: And the Vmax [1]?
A: The Vmax was 210.5 ± 41.43 nmol/min/mg protein.

Q: What about the “type of reversible inhibition of CES1” value [1] of the same molecule?
A: Its value is “mixed competitive-noncompetitive inhibitors”.

Q: What about the “type of reversible inhibition of CES1” value ([1]; listed as Speciociliatine) of the same molecule?
A: The value was “mixed-type reversible inhibitors; also recorded: mixed competitive-noncompetitive inhibition”.

Q: What about the Cmax [4] of the same molecule?
A: Its Cmax is 0.308 µM.

Q: What about the “Ratio of Preincubation to No Preincubation (IC50, alkaloids)” value [2] of the same molecule?
A: The value was 1.18.

Q: And the IC50 ([2]; No preincubation)?
A: Its IC50 is 18.1 ± 4 µM.

Q: And the IC50 [2, 5]?
A: The IC50 was 21.4 ± 2.48 µM.

Q: What about the “concentration dependence of CES1 inhibition” value [3] of the same molecule?
A: Its value is “concentration-dependent reversible inhibition”.

Q: What does the source list for `CC[C@H]1CN2CCc3c([nH]c4cccc(OC)c34)[C@@H]2C[C@@H]1/C(=C\OC)C(=O)OC` [speciogynine]?
A: Ratio of Preincubation to No Preincubation (IC50, alkaloids) [2]: 1.22; IC50 [2, 5]: 66.2 ± 29 µM; concentration dependence of CES1 inhibition [3]: concentration-dependent reversible inhibition; IC50 [3]: 54.3 µM

Q: For corynantheidine, which “α (reversible inhibition type)” value [1] is on record?
A: The value was 8.767 ± 2.734.

Q: And the “type of reversible inhibition of CES1” value [1]?
A: The value was “mixed-type reversible inhibitors; also recorded: mixed competitive-noncompetitive inhibition; also recorded: mixed competitive-noncompetitive inhibitors”.

Q: And the “Ratio of Preincubation to No Preincubation (IC50, alkaloids)” value [2]?
A: The value was 0.993.

Q: And the “concentration dependence of CES1 inhibition” value [3]?
A: Its value is “concentration-dependent reversible inhibition”.

Q: For mitragynine, which “α (reversible inhibition type)” value [1] is on record?
A: Its value is “∞”.

Q: What about the Vmax [1] of the same molecule?
A: The Vmax was 224.2 ± 24.37 nmol/min/mg protein.

Q: And the “type of reversible inhibition of CES1” value [1]?
A: The value was “purely competitive inhibitor; also recorded: pure competitive inhibition”.

Q: And the “Ratio of Preincubation to No Preincubation (IC50, alkaloids)” value [2]?
A: Its value is 0.868.

Q: And the IC50 ([2]; No preincubation)?
A: The IC50 was 38.9 ± 16.3 µM.

Q: And the IC50 [2, 5]?
A: Its IC50 is 33.8 ± 5.47 µM.

Q: What about the “concentration dependence of CES1 inhibition” value [3] of the same molecule?
A: Its value is “concentration-dependent reversible inhibition”.

Q: And the IC50 [3]?
A: Its IC50 is 38.9 µM and < 50 µM.
